Data on six compounds can be found in ChEMBL document CHEMBL4715728, “New bifunctional antioxidant/σ1 agonist ligands: Preliminary chemico-physical and biological evaluation” (Bioorg Med Chem, 2016).

Data set [1] deals with Sigma non-opioid intracellular receptor 1 (Cavia porcellus, UniProt Q60492). Kind of data set: Displacement of [3H]-(+)-pentazocine from sigma1 receptor in guinea pig brain membrane incubated for 150 mins by liquid scintillation counting method. The data set is classed as cell membranes. The method in brief:
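Guinea pig brain membranes (500 µg protein) in 50 mM Tris-HCl pH 7.4 with 3 nM [3H]-(+)-pentazocine. […] Incubated 150 min at 37 °C, then filtered on PEI-soaked GF/B filters and counted by scintillation. Ki obtained by EBDA/LIGAND; three determinations.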
A general note: Loss of bound radioactivity is the signal in a displacement assay; it reports binding, not function.

Data set [2] is described as follows: Displacement of [3H]-DTG from Sigma 2 receptor in guinea pig brain membrane incubated for 120 mins in presence of sigma1 blocker (+)-SKF-10047 by liquid scintillation counting method. The data set is classed as cell membranes, Cavia porcellus.
For data set [3], the species on record is Cavia porcellus. Kind of data set: Selectivity ratio of Ki for displacement of [3H]-DTG from sigma2 receptor in guinea pig brain membrane to Ki for displacement of [3H]-(+)-pentazocine from sigma1 receptor in guinea pig brain membrane. The data set is classed as cell membranes.
Data set [4] is described as follows: Cytotoxicity against Sprague-Dawley rat Cerebral cortex neuron assessed as cell viability at 10 uM incubated for 24 hrs by MTT assay relative to control. The data set is classed as tissue-based. The settings on record: cerebral cortex neurons, read-out: Activity. The method in brief:
(§1)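 Primary fetal rat cortical neurons, matured 8 days, treated 24 h at 37 °C with compound (0.1–100 µM; 0.5% DMSO or water vehicle). MTT 0.7 mg/ml was then added for 30 min at 37 °C, and formazan was extracted with isopropanol/formic acid (95:5) and read at 560 nm. Untreated control was set as 100% viability. Four independent experiments.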
On the technique in general: Formazan colour is commonly taken as a measure of viable cells.

Data set [5] in a line: Cytotoxicity against Sprague-Dawley rat Cerebral cortex neuron assessed as cell viability at 25 uM incubated for 24 hrs by MTT assay relative to control. In kind it is tissue-based. The settings on record: cerebral cortex neurons, read-out: Activity. An outline of the steps: as §1
Data set [6] is described as follows: Cytotoxicity against rat Sprague-Dawley Cerebral cortex neuron assessed as cell viability at 50 uM incubated for 24 hrs by MTT assay relative to control. In kind it is tissue-based. The settings on record: cerebral cortex neurons, read-out: Activity. The method in brief: as §1
Data set [7] is described as follows: Cytotoxicity against Sprague-Dawley rat Cerebral cortex neuron assessed as LDH activity at 1 uM incubated for 24 hrs by LDH assay (reference value: […]). In kind it is tissue-based. An outline of the steps: (§2)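 Primary fetal rat cortical neurons, matured 8 days on poly-D-lysine, exposed 24 h at 37 °C to compound (0.1–100 µM; DMSO 0.5% or water vehicle). LDH released into 100 µl culture medium was measured by kit as the rate of NAD+ reduction (absorbance increase at 490 nm). Positive control was mitomycin C. Four independent experiments.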

Data set [8] is described as follows: Cytotoxicity against Sprague-Dawley rat Cerebral cortex neuron assessed as LDH activity at 25 uM incubated for 24 hrs by LDH assay (reference value: […]). The data set is classed as tissue-based. An outline of the steps: as §2
Data set [9] is described as follows: Antioxidant activity in Sprague-Dawley rat Cerebral cortex neuron assessed as total antioxidant capacity by measuring trolox equivalents at 25 uM after 24 hrs. In kind it is functional. An outline of the steps: (§3)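 Primary cerebral cortex neurons from rat fetuses, grown on poly-D-lysine in neurobasal medium with fetal calf serum (5% CO2, 37 °C), tested after 8 days in culture. Compounds in DMSO (0.5%) or sterile water were added and incubated 24 h at 37 °C. Cells were washed in ice-cold PBS and homogenized in 0.9% saline. Intracellular TAC (Trolox equiv.) and TOS (H2O2 equiv.) were read by kit. Ascorbic acid 10 µM (TAC) and H2O2 25 µM (TOS) served as positive controls. Four independent experiments.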

The nature of data set [10]: Antioxidant activity in Sprague-Dawley rat Cerebral cortex neuron assessed as total antioxidant capacity by measuring trolox equivalents at 100 uM after 24 hrs. The data set is classed as functional. The method in brief: as §3
The nature of data set [11]: Antioxidant activity in Sprague-Dawley rat Cerebral cortex neuron assessed as total oxidative stress level by measuring H2O2 equivalents at 0.1 uM after 24 hrs (reference value: 2.3 +/- 0.3 umol/L). In kind it is functional. An outline of the steps:
as §3

Data set [12] in a line: Stability of compound in non-enzymatic stimulated-gastric fluid at pH 1.3 assessed as rate of compound hydrolysis by HPLC-UV assay. The data set is classed as physicochemical. The settings on record: simulated gi fluid. The method in brief:
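Chemical hydrolysis in 0.02 M HCl buffer pH 1.3 (non-enzymatic simulated gastric fluid) or 0.02 M phosphate buffer pH 7.4, each containing 20% acetonitrile, at 37 °C. Started by adding the 10^-4 M acetonitrile stock. Samples taken over time and analyzed by HPLC-UV at 220 nm. Rate constants are means of triplicates.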

The nature of data set [13]: Stability of compound in fasted state stimulated intestinal fluid at pH 1.3 assessed as rate of compound hydrolysis in presence of 10 mg/ml pepsin by HPLC-UV assay. The settings on record: isolated protein. The data set is classed as ADME. The method in brief: (§4)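 HCl buffer with pepsin or phosphate buffer with pancreatin (10 or 40 mg/ml), preincubated at 37 °C. Drug stock (50 µM in ethanol/fasted state intestinal fluid 1:9) added and shaken at 37 °C, 650 rpm. Samples quenched with ice-cold acetonitrile containing 0.5% formic acid, centrifuged at 2 °C, and the supernatant assayed by HPLC-UV. Three experiments.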

Data set [14] in a line: Stability of compound in fasted state stimulated intestinal fluid at pH 7.4 assessed as rate of compound hydrolysis in presence of 10 mg/ml pancreatin by HPLC-UV assay. Conditions: simulated gi fluid. The data set is classed as ADME. An outline of the steps: as §4
Data set [15] in a line: Stability of compound in fasted state stimulated intestinal fluid at pH 7.4 assessed as rate of compound hydrolysis in presence of 40 mg/ml pancreatin by HPLC-UV assay. The settings on record: simulated gi fluid. The data set is classed as ADME. An outline of the steps: as §4
Data set [16] can be described thus: Stability of compound in rat plasma assessed as rate of compound hydrolysis by HPLC-UV assay. The data set is classed as ADME, cell-free. An outline of the steps:
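Citrated human or rat plasma diluted to 80% with 0.02 M phosphate buffer pH 7.4, 37 °C with shaking. Compound added from a 1 mg/ml acetonitrile stock. Aliquots deproteinized with 0.01 M HCl in methanol, centrifuged, and analyzed by HPLC-UV (C8 column, KH2PO4/methanol pH 2.5, 220 nm). Remaining intact compound plotted against time. Three experiments.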

The test system of data set [17] is Mus musculus. The experiment in a line: In vivo agonist activity at sigma 1 receptor in Swiss […] mouse assessed as modulation of morphine-induced analgesic effect by measuring tail flick latency at 1 mg/kg, ip measured after 90 mins by radiant heat tail-flick method. In kind it is functional, organism-based.
For data set [18], the system named is Mus musculus. Kind of data set: In vivo agonist activity at sigma 1 receptor in Swiss […] mouse assessed as modulation of morphine-induced analgesic effect by measuring tail flick latency at 1 mg/kg, ip preincubated for 45 mins followed by morphine treatment after 90 mins by radiant heat tail-flick method. In kind it is functional, organism-based. The settings on record: time 135.0 min. On the technique in general: In hot-plate and tail-flick tests a longer latency is read as antinociception.

Calls of active or inactive are those of the source. The rule behind the calls is not given here.

Sigma non-opioid intracellular receptor 1, sequence (Q60492 whole entry): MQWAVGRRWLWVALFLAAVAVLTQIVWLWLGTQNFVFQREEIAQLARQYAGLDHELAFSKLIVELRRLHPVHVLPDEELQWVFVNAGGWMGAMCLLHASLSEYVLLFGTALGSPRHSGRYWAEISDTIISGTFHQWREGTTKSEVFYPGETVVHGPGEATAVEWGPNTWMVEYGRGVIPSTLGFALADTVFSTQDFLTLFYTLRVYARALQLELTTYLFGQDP

Regarding `COc1ccc(CN2CCN(C(=O)CCCCC3CCSS3)CC2)cc1` (centres undefined), the Ki (commonly a measure of affinity in units of concentration, obtained from inhibition or displacement) in [1] was found to be 5.7 nM; in [2] it was 2460 nM. Moreover, in data set [3], the Ratio Ki worked out at 432. For the same compound, the viability at 24 h, 10 µM in [4] is 96.1%. The viability at 24 h, 25 µM in [5] was found to be 95.3%. Besides, the viability at 24 h, 50 µM in data set [6] is 92.7%. Besides, the results for the Activity in data set [7], in data set [8] and in data set [11] were 0.3 mU/ml, 0.29 mU/ml and 0.4 µmol/L, respectively. Moreover, the figures for the TAC in [9] and in data set [10] were 11.3 mmol/L and 10.8 mmol/L, respectively. The Drug degradation in data set [12] was 0.003 h⁻¹; in data set [13], 0.006 h⁻¹; in [14] it was 0.011 h⁻¹; in [15], 0.017 h⁻¹; in [16] it was 0.168 h⁻¹.
Turning to `COc1ccc(CN2CCC(OC(=O)CCCCC3CCSS3)CC2)cc1` (centres undefined), the Ki in [1] came to 3.1 nM; in data set [2], 1500 nM. The Ratio Ki in [3] stood at 484. Further, the viability at 24 h, 10 µM in data set [4] was 97.1%. Besides, the viability at 24 h, 25 µM in data set [5] came to 96.2%. Also, the viability at 24 h, 50 µM in data set [6] worked out at 95%. For the same compound, the Activity in [7] was determined as 0.29 mU/ml; in data set [8], 0.32 mU/ml; in data set [11], 0.5 µmol/L. Besides, the TAC is listed as 11.4 mmol/L in data set [9] and 10.7 mmol/L in [10]. In addition, the Drug degradation in data set [12] was 0.013 h⁻¹; in data set [13], 0.018 h⁻¹; in [14] it was 0.249 h⁻¹; in data set [15], 0.245 h⁻¹; in [16], 1.506 h⁻¹.
On to `O=C(CCCCC1CCSS1)OC1CCN(Cc2ccccc2)CC1` (centres undefined), for which the outcome in [17] was inactive. In addition, the outcome in data set [18] was Active. In data set [4], the viability at 24 h, 10 µM is 97.8%. Moreover, in data set [5], the viability at 24 h, 25 µM is 98.1%. In addition, the viability at 24 h, 50 µM in data set [6] was 97.6%. Also, the Activity in [7] was found to be 0.26 mU/ml; in [8], 0.32 mU/ml; in data set [11] it was 0.5 µmol/L. In addition, the TAC in data set [9] is 13.8 mmol/L; in [10], 12.5 mmol/L. Further, the Drug degradation is 0.012 h⁻¹ in data set [12], 0.028 h⁻¹ in data set [13], 2.389 h⁻¹ in data set [14] and 7.615 h⁻¹ in [15].
For `O=C(CCCCC1CCSS1)OC1CCN(Cc2ccc(F)cc2)CC1` (centres undefined), the Ki was 4.1 nM in [1] and 6500 nM in data set [2]. Also, the Ratio Ki in data set [3] is 1580. For the same compound, in data set [17], the outcome was inactive. Besides, the result in [18] was Active. Besides, the viability at 24 h, 10 µM in [4] is 96.9%. Besides, in [5], the viability at 24 h, 25 µM stood at 97.1%. Besides, the viability at 24 h, 50 µM in data set [6] worked out at 95.8%. Moreover, the results for the Activity in [7], in data set [8] and in data set [11] were 0.3 mU/ml, 0.3 mU/ml and 0.4 µmol/L, respectively. In addition, the TAC in [9] is 12.6 mmol/L; in data set [10], 12.4 mmol/L. The Drug degradation was 0.015 h⁻¹ in [12], 0.184 h⁻¹ in [13] and 1.238 h⁻¹ in [16].
For the compound `O=C(CCCCC1CCSS1)N1CCN(Cc2ccc(F)cc2)CC1` (centres undefined), the Ki in data set [1] is 2.9 nM; in data set [2] it was 1300 nM. Further, the Ratio Ki in data set [3] came out at 448. In addition, in [17], the result was inactive. In addition, the result in data set [18] was Active. Besides, the viability at 24 h, 10 µM in data set [4] came out at 97.2%. Besides, the viability at 24 h, 25 µM in data set [5] worked out at 96%. Also, the viability at 24 h, 50 µM in [6] came out at 96.5%. Also, the results for the Activity in data set [7], in data set [8] and in data set [11] were 0.28 mU/ml, 0.32 mU/ml and 0.4 µmol/L, respectively. The TAC in data set [9] is 13.9 mmol/L; in data set [10] it was 11.1 mmol/L. Further, the Drug degradation in data set [12] was 0.008 h⁻¹; in [13], 0.007 h⁻¹; in [14], 0.009 h⁻¹; in data set [15], 0.021 h⁻¹; in [16], 0.237 h⁻¹.
As for `O=C(CCCCC1CCSS1)N1CCN(Cc2ccccc2)CC1` (centres undefined), in [17], the result was inactive. Also, the outcome in data set [18] was Active. The viability at 24 h, 10 µM in data set [4] was determined as 97.5%. The viability at 24 h, 25 µM in data set [5] is 96.8%. Further, the viability at 24 h, 50 µM in data set [6] turned out to be 96%. The Activity was found to be 0.32 mU/ml in data set [7], 0.32 mU/ml in data set [8] and 0.5 µmol/L in [11]. Further, the TAC was determined as 12.9 mmol/L in data set [9] and 14.6 mmol/L in [10]. The Drug degradation is 0.007 h⁻¹ in data set [12], 0.01 h⁻¹ in data set [13], 0.031 h⁻¹ in [14] and 0.072 h⁻¹ in data set [15].
